Runt-SMMHC FRET – inhibitors of RUNX1 Runt–CBFb-SMMHC binding, primary screen, biochemical, FRET, Cerulean-Runt, Venus-CBFb-SMMHC, uHTS; 220,000 compounds, 0.74% hits; Cerulean-Runt/Venus-CBFb-SMMHC FRET ratio 530/480, 1 h; Runt-related transcription factor 1 (Homo sapiens) + Core-binding factor subunit beta …; inhibition, % at 20 µM;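 active means mean inhibition across duplicate retests at 20 µM reaching about 50%, limit read from the data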;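 further: 0% = DMSO wells and 100% = wells with excess untagged CBFb-SMMHC; inhibitors lower the FRET ratio by blocking Runt binding to CBFb-SMMHC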
RanGTP-Imp inh – inhibitors of RanGTP-importin-beta interaction, primary screen, biochemical, FRET, CFP-Ran, YFP-importin-beta, homogeneous; Ran GTPase (GTP-bound) - importin-beta complex; cell-free CFP-Ran/YFP-importin-beta FRET ratio; inhibition, % (concentration not given with the values); 300,000 compounds, 1.1% hits;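 active means more than half of the replicate wells show a fall in the fluorescence ratio signal beyond about 16%, limit read from the data, passing the limit was not always enough; inconclusive means exactly half of the replicate wells pass the set limit; inactive means fewer than half of replicates pass the limit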;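 further: 0% = DMSO wells and 100% = Ran loaded with GDP instead of GTP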
Runt-CBFb FRET – inhibitors of RUNX1 Runt–CBFb binding, primary screen, biochemical, FRET, Cerulean-Runt, Venus-CBFb, uHTS. Runt-related transcription factor 1 (Homo sapiens) + Core-binding factor subunit beta …. Cerulean-Runt/Venus-CBFb FRET ratio 530/480, 1 h. inhibition, % at 20 µM. 220,000 compounds, 0.46% hits. AID 1496, 2009;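 active means inhibition over about 50% at 20 µM in the single-dose screen, limit read from the data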;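 further: 0% = DMSO wells and 100% = excess unlabeled CBFb competitor control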
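Doses: 20 µM compound in 1% DMSO | Material: Cerulean-labeled Runt domain protein | Amount: Each fluorescent fusion protein 100 nM | Schedule: Two 1 h room-temperature incubations shielded from light | Measured by: FRET fluorescence | Evaluation: Loss of energy transfer signal | Controls: Unlabeled CBFb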
HDAC3 inh – HDAC3 deacetylase inhibitors, primary screen, biochemical, fluorescence, cell-free homogeneous | inhibition, % at 8.3 µM | Histone deacetylase 3 (Homo sapiens), O15379 | 320,000 compounds, 0.15% hits | AID 2718, 2010 | recombinant HDAC3, fluorogenic peptide/trypsin coupled; in the data active means inhibition above about 26%, passing the limit was not always enough; inconclusive means no clear call, values can overlap the other calls
LANA-H2A inh – blockers of LANA interaction with H2A/H2B – biochemical, FP readout, HTS, primary screen. cell-free LANA-H2A/H2B peptide, fluorescence polarization. inhibition, % (concentration not given with the values). 320,000 compounds, 0.6% hits. AID 2629, 2010; in the data active means inhibition mostly above about 10%, no sharp cut-off; inactive means mostly below about 6.7%
Target sequence (Q9QR71 whole entry, looked up): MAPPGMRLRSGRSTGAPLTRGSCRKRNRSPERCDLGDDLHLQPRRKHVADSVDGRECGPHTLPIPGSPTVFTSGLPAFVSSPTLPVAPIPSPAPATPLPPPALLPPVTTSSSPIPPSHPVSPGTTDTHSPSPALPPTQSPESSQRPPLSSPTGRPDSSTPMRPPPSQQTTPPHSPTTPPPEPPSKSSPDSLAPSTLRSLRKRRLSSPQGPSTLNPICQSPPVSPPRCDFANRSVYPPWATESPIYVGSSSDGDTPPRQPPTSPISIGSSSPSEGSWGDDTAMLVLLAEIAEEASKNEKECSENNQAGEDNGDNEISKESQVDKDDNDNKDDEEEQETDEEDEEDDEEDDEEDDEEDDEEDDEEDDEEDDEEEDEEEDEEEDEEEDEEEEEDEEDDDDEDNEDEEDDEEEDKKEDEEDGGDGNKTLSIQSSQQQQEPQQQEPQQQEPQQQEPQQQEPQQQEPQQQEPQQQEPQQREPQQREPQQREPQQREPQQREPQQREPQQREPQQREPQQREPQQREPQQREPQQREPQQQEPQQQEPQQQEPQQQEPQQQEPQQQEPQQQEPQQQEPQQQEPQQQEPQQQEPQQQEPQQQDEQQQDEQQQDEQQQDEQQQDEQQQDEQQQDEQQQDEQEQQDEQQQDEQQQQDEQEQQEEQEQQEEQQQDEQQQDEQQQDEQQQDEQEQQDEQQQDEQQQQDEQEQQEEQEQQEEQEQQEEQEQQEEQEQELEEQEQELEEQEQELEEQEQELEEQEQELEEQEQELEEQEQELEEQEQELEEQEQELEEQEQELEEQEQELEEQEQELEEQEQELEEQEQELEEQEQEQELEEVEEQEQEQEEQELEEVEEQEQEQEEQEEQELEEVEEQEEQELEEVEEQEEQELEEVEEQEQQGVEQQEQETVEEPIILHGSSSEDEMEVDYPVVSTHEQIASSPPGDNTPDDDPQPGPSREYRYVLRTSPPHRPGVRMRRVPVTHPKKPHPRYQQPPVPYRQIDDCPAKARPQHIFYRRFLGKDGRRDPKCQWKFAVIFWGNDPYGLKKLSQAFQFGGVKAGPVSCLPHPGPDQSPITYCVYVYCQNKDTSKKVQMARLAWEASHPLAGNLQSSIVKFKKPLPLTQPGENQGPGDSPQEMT
CaV13 FRET inh – Primary screen for inhibitors of IQ motif and Ca2+-dependent inactivation inhibitor domain binding in CACNA1D, Förster resonance energy transfer in living cells, …; HEK cells, CFP/YFP FRET ICDI-IQ, plate reader, 10 min; percent FRET-ratio fall versus neutral wells; inhibition, % at 12.3 µM; 340,000 compounds, 0.098% hits;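 active means mean replicate inhibition of at least 30% and at least 1% of replicates passing that level; inconclusive means only one of the two criteria is met; inactive means neither criterion is met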;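 further: 0% = median of the neutral control wells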
Numbers without * were called inactive; ? = inconclusive; nt = not tested or not shown; ! = a repeat was not active. Shown are actives, neighbours in structure and some others; about 1.9% of the full set was active somewhere.

SMILES | Runt-SMMHC FRET | RanGTP-Imp inh | Runt-CBFb FRET | HDAC3 inh | LANA-H2A inh | CaV13 FRET inh
CCCCCCc1cc2cc(-c3nnc(-c4cc(OC)c(OC)c(OC)c4)o3)c(=O)oc2cc1O | 75.1* | 139.3* | 123.3* | -6.9 | -6.9 | nt
COc1ccc2cc(-c3cc(C(=O)OCC(=O)NC4CCS(=O)(=O)C4)c4ccccc4n3)ccc2c1 (stereo not given) | 79.2* | 23.9* | -8.7 | -6.1 | 2.1 | -22.9
CC(=O)NCCNc1nc2cc(-c3ccccc3)sc2c(=O)n1C | nt | nt | nt | nt | nt | -6.5
O=C1OCCN1C(=O)[C@H]1[C@H](c2ccc(Cl)cc2)C(c2cccc(Cl)c2)=NN1c1ccccc1 | 56.6 | 29.7* | 28.0 | -3.4 | 1.4 | nt
OC(c1ccccc1)c1nc(-c2cccs2)cs1 (stereo not given) | nt | nt | nt | nt | nt | -6.1
O=C1CCCN1CCCNS(=O)(=O)c1ccc(Cl)c(C(=O)N2CCOCC2)c1 | -1.5 | 1.2 | 0.2 | 3.1 | -0.9 | -3.8
Cc1cc2cc(C#N)c(NCCNC(=S)NCCCN3CCOCC3)nc2cc1C | 88.3* | ? | 42.7 | -17.6 | -0.4 | ?
NC(=O)NC(CC(=O)NCCCc1ccccc1)c1ccccc1Cl (stereo not given) | 0.6 | -1.9 | -0.7 | 1.8 | 3.6 | 4.5
CCN1CCS/C1=C/C=C/C1=[N+](CC)CCS1 | 120.5* | -2.8 | 139.6* | 35.7* | 1.1 | nt
COc1cccc(N2C(=O)CC(NNc3nc4ccccc4s3)C2=O)c1 (stereo not given) | 0.7 | -1.5 | -0.9 | -1.2 | -2.4 | -4.3
N#CC(c1nc2ccccc2nc1N1CCOCC1)S(=O)(=O)c1ccccc1 (stereo not given) | 3.0 | 16.3* | 13.9 | -5.0 | 2.6 | -5.3
COCCN1C=C2C(=O)C(C)(OC(=O)CCc3ccccc3)C(=O)C=C2C=C1c1ccc(C#N)cc1 (stereo not given) | 0.3 | 1.9 | 4.1 | -11.0 | 101.0* | -5.0
CCN(Cc1ccccc1)C(=S)Nc1cc(C(=O)OC)ccc1C(=O)OC | 19.7 | 8.4 | 11.1 | 1.4 | 0.3 | -4.4
NSc1nc(N)c2nc(-c3ccccc3)c(-c3ccccc3)nc2n1 | 69.3* | 36.2* | 43.1 | -13.0 | -6.2 | -5.2
CCN1CCN(c2nc3ccccc3nc2C(C#N)S(=O)(=O)c2ccc(C)c(C)c2)CC1 (stereo not given) | 23.3 | 75.2* | 1.5 | 1.1 | 2.4 | -5.2
Cc1cccn2c(=O)c3cc(S(=O)(=O)c4ccccc4)c(=N)n(Cc4ccco4)c3nc12 | nt | 93.2* | nt | -65.4 | 3.5 | -13.9
Cc1cccc(N(CC(=O)NC2CCCC2)C(=O)CS(=O)CC(=O)Nc2ccc3c(c2)OCO3)c1 (stereo not given) | 4.8 | -4.6 | -2.6 | nt | nt | -5.7
Cc1ccc(-c2nc3cc(C)ccc3o2)cc1 | -2.6 | 1.7 | -0.2 | -6.0 | 17.6 | nt
CN1CC2(Cc3c1ccc1ccccc31)C(=O)OC(C)(C)OC2=O | 112.6* | -0.5 | 28.7 | -9.9 | 0.2 | -4.0
Cc1nnc(SCC2=C(C(=O)O)N3C(=O)[C@@H](NC(=O)Cn4cnnn4)[C@H]3SC2)s1 | 5.1 | 1.6 | -0.3 | 9.5 | 76.7*! | nt
CCn1c2ccccc2c2cc(NC(=O)c3ccc(=O)oc3)ccc21 | -101.5 | 0.5 | -147.0 | 5.3 | 1.9 | ?
NC(=O)NC(CC(=O)NCCc1ccccn1)c1ccccc1Cl (stereo not given) | nt | 2.5 | nt | 0.8 | 15.0* | -6.6
COc1ccc([C@H]2/C=C\CN(S(=O)(=O)/C=C/c3ccccc3)[C@@H](C)C(=O)N2Cc2ccc(F)cc2)cc1 | nt | 1.4 | nt | 2.2 | -0.1 | -11.2
CCOc1cc(C2C(C#N)=C(N)Oc3cc(N)ccc32)ccc1O (stereo not given) | nt | 69.0* | nt | -1.1 | -5.0 | -18.3
CN(CC(=O)Nc1ccc(F)c(F)c1F)C(=O)C1CCCO1 (stereo not given) | nt | 3.5 | nt | 4.8 | -5.9 | -3.9
SMILES | Runt-SMMHC FRET | RanGTP-Imp inh | Runt-CBFb FRET | HDAC3 inh | LANA-H2A inh | CaV13 FRET inh
COc1ccc(NC(=S)NNC(=O)OC(C)(C)C)cc1OC | 1.6 | ? | 1.5 | 0.8 | 33.0* | -3.8
COc1cccc(-c2cn3nc4c(nc3n2)CCCC4)c1 | 2.9 | 45.6* | -1.0 | 3.0 | 1.0 | nt
CCOC(=O)c1c(NC(=O)CC)sc2c1CCN(Cc1ccccc1)C2 | nt | 89.0* | nt | -0.6 | -3.4 | -3.3
Cc1ccc(NC(=O)CCC(=O)NNC(=O)/C=C/C(=O)O)c(C)c1 | -0.5 | -1.7 | 0.8 | -1.5 | 2.2 | -4.2
COc1ccccc1C1=NOC(C)(c2sc(-c3ccc(Cl)cc3)nc2C)C1 (stereo not given) | -1.9 | -3.2 | 1.7 | -2.2 | -2.7 | -9.8
Cc1oc2c(cc(NS(=O)(=O)c3ccc(C(C)C)cc3)c3ccccc32)c1C(=O)O | nt | -2.8 | nt | 4.3 | 26.2* | -3.5
N#Cc1c(CSCC(=O)O)cc(=O)n2c1[nH]c1ccccc12 | 5.5 | -10.9 | 4.3 | -11.7 | -4.4 | -1.4
O=C(NCCNC(=O)c1cc(Cl)ccc1Cl)c1ccco1 | nt | 0.1 | nt | -11.5 | -0.2 | -3.1
O=C(CC1(O)C(=O)Nc2cc(Cl)cc(Cl)c21)c1ccncc1 (stereo not given) | -0.6 | ? | 0.5 | -6.1 | 0.9 | -5.4
COc1ccc(NC(=O)CN(c2ccc(C)cc2)S(C)(=O)=O)c(OC)c1 | 1.9 | -1.8 | 2.2 | ? | -6.5 | nt
C[C@@H](Oc1ccccc1)c1nnn(Cc2ccccc2)c1-c1c([C@@H](C)Oc2ccccc2)nnn1Cc1ccccc1 | 0.5 | -0.4 | 0.0 | 3.8 | -6.0 | -0.9
COc1ccccc1NC(=O)COC(=O)/C=C/c1ccc2c(c1)OCO2 | 1.4 | 2.6 | nt | -2.7 | 14.2* | -6.5
Oc1ccccc1N1CCN(C(=S)Nc2ccc(SC(F)F)cc2)CC1 | 2.1 | 4.6 | 0.4 | 6.7 | 23.1* | -3.7
CC(NC(=O)/C=C/c1ccc(Br)cc1)c1ccc(Cl)cc1 (stereo not given) | -11.3 | -2.7 | -1.8 | 0.6 | -3.4 | 8.5
COC(=O)C1=CNC=C(C(=O)OC)C1c1cccc(OC)c1 | 100.4* | 6.4 | 41.8 | -59.7 | 0.8 | nt
CC1CC(C)CN(S(=O)(=O)N2CCCC(C(=O)NCCc3ccc(Cl)cc3)C2)C1 (stereo not given) | nt | -2.8 | nt | 1.7 | -1.1 | -5.7
Cc1cc(C)cc(NC(=S)NC(=O)Cc2ccccc2)c1 | nt | 1.5 | nt | 1.8 | -3.0 | 5.2
Cn1c2c(c(=O)n(C)c1=O)CN(Cc1ccc(F)cc1)CN2 | -0.8 | -3.6 | -0.2 | 4.8 | 5.1 | nt

Source: PubChem BioAssay
